Values belong to the molecule of their own block, whether it stands above or below them. Calls of active or inactive are those of the source. No cut-off for these calls is given here.
How the values were obtained:
[1] = molecular target: T1, Induced myeloid leukemia cell differentiation protein Mcl-1 (Homo sapiens, UniProt Q07820); experiment: Binding affinity to MCL1 short isoform in human OPM2 incubated overnight using biotin labelled compound by streptavidin based immunoprecipitation method
[2] = molecular target: T1, Induced myeloid leukemia cell differentiation protein Mcl-1; experiment: Binding affinity to MCL1 long isoform in human OPM2 incubated overnight using biotin labelled compound by streptavidin based immunoprecipitation method
[3] = molecular target: T2, Protein cereblon/Induced myeloid leukemia cell differentiation protein Mcl-1 (Homo sapiens) (UniProt Q07820+Q96SW2); experiment: Protac activity at Cereblon/MCL1 in human HeLa cell lysate assessed as MCL1 degradation incubated for 3 hrs by SDS-PAGE/immunoblot analysis; assay type: subcellular
T2 sequence (Q07820 whole entry, looked up): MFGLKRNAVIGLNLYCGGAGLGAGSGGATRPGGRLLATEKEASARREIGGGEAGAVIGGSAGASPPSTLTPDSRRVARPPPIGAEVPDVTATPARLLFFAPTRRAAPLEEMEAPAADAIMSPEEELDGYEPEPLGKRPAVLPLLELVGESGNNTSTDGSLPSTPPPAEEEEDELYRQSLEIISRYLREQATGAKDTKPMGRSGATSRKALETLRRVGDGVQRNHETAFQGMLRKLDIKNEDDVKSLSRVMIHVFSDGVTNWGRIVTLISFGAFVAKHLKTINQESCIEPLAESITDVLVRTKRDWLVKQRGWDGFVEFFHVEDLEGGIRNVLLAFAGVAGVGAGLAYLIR
T2 sequence (Q96SW2 whole entry, looked up): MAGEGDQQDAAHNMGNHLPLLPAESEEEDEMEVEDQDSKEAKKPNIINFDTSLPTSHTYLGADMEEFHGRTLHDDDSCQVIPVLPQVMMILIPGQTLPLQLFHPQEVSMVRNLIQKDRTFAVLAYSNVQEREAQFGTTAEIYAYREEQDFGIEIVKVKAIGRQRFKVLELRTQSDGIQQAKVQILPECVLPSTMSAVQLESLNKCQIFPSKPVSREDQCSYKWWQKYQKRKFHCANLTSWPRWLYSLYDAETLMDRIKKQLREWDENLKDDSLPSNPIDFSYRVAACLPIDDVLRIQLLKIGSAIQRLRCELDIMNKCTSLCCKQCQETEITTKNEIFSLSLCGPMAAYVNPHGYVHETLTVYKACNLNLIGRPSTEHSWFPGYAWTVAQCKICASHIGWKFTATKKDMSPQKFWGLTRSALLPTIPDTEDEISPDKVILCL

[4] = molecular target: T2, Protein cereblon/Induced myeloid leukemia cell differentiation protein Mcl-1 (Homo sapiens); experiment: Protac activity at Cereblon/MCL1 in human OPM2 cells after 48 hrs by immunoblot analysis; assay type: cell-based
How it was run: (§1)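 OPM2 multiple myeloma cells, wild type or CRBN-knockout, were treated for 48 h with degrader or DMSO vehicle. MCL1 long and short isoforms were detected by immunoblot and levels compared with DMSO controls.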

[5] = molecular target: T2, Protein cereblon/Induced myeloid leukemia cell differentiation protein Mcl-1 (Homo sapiens); experiment: Protac activity at Cereblon/MCL1 in human OPM2 cell lysate assessed as induction of MCL1 polyubiquitination incubated for 3 hrs by SDS-PAGE/immunoblot analysis; assay type: subcellular
How it was run: (§2)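 In vitro ubiquitinylation reactions; the target (MCL1 or BRD4) was then immunoprecipitated and the immunoprecipitate immunoblotted for ubiquitin.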

[6] = molecular target: T1, Induced myeloid leukemia cell differentiation protein Mcl-1; experiment: Induction of MCL1 long isoform degradation in CRBN-/- human OPM2 cells assessed as protein abundance at 50 nM after 48 hrs by immunoblot analysis relative to control; assay type: cell-based; how it was run: as §1
[7] = molecular target: T2, Protein cereblon/Induced myeloid leukemia cell differentiation protein Mcl-1 (Homo sapiens); experiment: Protac activity at Cereblon/MCL1 long isoform in wild type human OPM2 cells at 500 nM after 48 hrs by immunoblot analysis relative to control; assay type: cell-based; how it was run: as §1
[8] = molecular target: T2, Protein cereblon/Induced myeloid leukemia cell differentiation protein Mcl-1 (Homo sapiens); experiment: Protac activity at Cereblon/MCL1 short isoform in wild type human OPM2 cells assessed as MCL1 short isoform abundance at 50 nM after 48 hrs by immunoblot analysis relative to control; assay type: cell-based
How it was run: (§3)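 OPM2 wild-type cells, run alongside the CRBN-/- line, were treated for 48 h with compound or DMSO. The MCL1 long and short isoforms were then measured by immunoblot against the DMSO control.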

[9] = molecular target: T1, Induced myeloid leukemia cell differentiation protein Mcl-1; experiment: Induction of MCL1 short isoform degradation in CRBN-/- human OPM2 cells assessed as protein abundance at 50 nM after 48 hrs by immunoblot analysis relative to control; assay type: cell-based; how it was run: as §1
[10] = molecular target: T1, Induced myeloid leukemia cell differentiation protein Mcl-1; experiment: Induction of MCL1 long isoform degradation in CRBN-/- human OPM2 cells assessed as protein abundance at 500 nM after 48 hrs by immunoblot analysis relative to control; assay type: cell-based; how it was run: as §1
[11] = molecular target: T1, Induced myeloid leukemia cell differentiation protein Mcl-1; experiment: Induction of MCL1 short isoform degradation in CRBN-/- human OPM2 cells assessed as protein abundance at 500 nM after 48 hrs by immunoblot analysis relative to control; assay type: cell-based; how it was run: as §1
[12] = molecular target: T1, Induced myeloid leukemia cell differentiation protein Mcl-1; experiment: Induction of MCL1 long isoform degradation in CRBN-/- human OPM2 cells assessed as protein abundance at 250 nM after 48 hrs by immunoblot analysis relative to control; assay type: cell-based; how it was run: as §1
[13] = molecular target: T1, Induced myeloid leukemia cell differentiation protein Mcl-1; experiment: Induction of MCL1 long isoform degradation in CRBN-/- human OPM2 cells assessed as protein abundance at 100 nM after 48 hrs by immunoblot analysis relative to control; assay type: cell-based; how it was run: as §1
[14] = molecular target: T2, Protein cereblon/Induced myeloid leukemia cell differentiation protein Mcl-1 (Homo sapiens); experiment: Protac activity at Cereblon/MCL1 short isoform in wild type human OPM2 cells assessed as MCL1 short isoform abundance at 100 nM after 48 hrs by immunoblot analysis relative to control; assay type: cell-based; how it was run: as §3
[15] = molecular target: T2, Protein cereblon/Induced myeloid leukemia cell differentiation protein Mcl-1 (Homo sapiens); experiment: Protac activity at Cereblon/MCL1 long isoform in wild type human OPM2 cells assessed as protein abundance at 50 nM after 48 hrs by immunoblot analysis relative to control; assay type: cell-based; how it was run: as §1
[16] = Half-life in human liver microsome pre-incubated for 10 mins followed by addition of NADPH regenerating system after 5 to 60 mins by LC/MS/MS analysis; assay type: ADME; details: liver microsomes
[17] = molecular target: T2, Protein cereblon/Induced myeloid leukemia cell differentiation protein Mcl-1 (Homo sapiens); experiment: Protac activity at Cereblon/MCL1 long isoform in wild type human OPM2 cells at 250 nM after 48 hrs by immunoblot analysis relative to control; assay type: cell-based; how it was run: as §1
[18] = molecular target: T1, Induced myeloid leukemia cell differentiation protein Mcl-1; experiment: Induction of MCL1 short isoform degradation in CRBN-/- human OPM2 cells assessed as protein abundance at 100 nM after 48 hrs by immunoblot analysis relative to control; assay type: cell-based; how it was run: as §1
[19] = molecular target: T2, Protein cereblon/Induced myeloid leukemia cell differentiation protein Mcl-1 (Homo sapiens); experiment: Protac activity at Cereblon/MCL1 short isoform in wild type human OPM2 cells assessed as MCL1 short isoform abundance at 500 nM after 48 hrs by immunoblot analysis relative to control; assay type: cell-based; how it was run: as §3
[20] = molecular target: T2, Protein cereblon/Induced myeloid leukemia cell differentiation protein Mcl-1 (Homo sapiens); experiment: Protac activity at Cereblon/MCL1 short isoform in wild type human OPM2 cells assessed as MCL1 short isoform abundance at 250 nM after 48 hrs by immunoblot analysis relative to control; assay type: cell-based; how it was run: as §3
[21] = molecular target: T1, Induced myeloid leukemia cell differentiation protein Mcl-1; experiment: Induction of MCL1 short isoform degradation in CRBN-/- human OPM2 cells assessed as protein abundance at 250 nM after 48 hrs by immunoblot analysis relative to control; assay type: cell-based; how it was run: as §1
[22] = molecular target: T2, Protein cereblon/Induced myeloid leukemia cell differentiation protein Mcl-1 (Homo sapiens); experiment: Protac activity at Cereblon/MCL1 long isoform in wild type human OPM2 cells at 100 nM after 48 hrs by immunoblot analysis relative to control; assay type: cell-based; how it was run: as §1
[23] = molecular target: T1, Induced myeloid leukemia cell differentiation protein Mcl-1; experiment: Binding affinity to His-tagged biotinylated human MCL1 by surface plasmon resonance method
[24] = molecular target: Protein cereblon/Bromodomain-containing protein 4 (Homo sapiens) (UniProt O60885+Q96SW2); experiment: Protac activity at Cereblon/BRD4 in human OPM2 cell lysate assessed as induction of BRD4 polyubiquitination incubated for 3 hrs by SDS-PAGE/immunoblot analysis; assay type: subcellular; how it was run: as §2
Protein cereblon/Bromodomain-containing protein 4 (Homo sapiens), sequence (Q96SW2 whole entry, looked up, other chains not shown): as the sequence (Q96SW2 whole entry, looked up) above

T1 sequence (Q07820 whole entry, canonical isoform): as the sequence (Q07820 whole entry, looked up) above

Compound: Cc1nn(C)c(COc2ccc(N3CCN(C(=O)CCC(=O)NCCCOCCOCCOCCCNC(=O)CCCC[C@@H]4SC[C@@H]5NC(=O)N[C@@H]54)CC3)cc2)c1-c1cccc2c(CCCOc3cccc4ccccc34)c(C(=O)O)n(CCN3CCOCC3)c12
Activity [1]: Active
Activity [2]: Active

Compound: Cc1nn(C)c(COc2ccc(N3CCN(S(=O)(=O)N(C)C)CC3)cc2)c1-c1cccc2c(CCCOc3cccc4ccccc34)c(C(=O)O)n(CCN3CCN(C(=O)CCCC[C@@H]4SC[C@@H]5NC(=O)N[C@@H]54)CC3)c12
Activity [1]: Active
Activity [2]: Active

Compound: Cc1nn(C)c(COc2ccc(N3CCN(C(=O)COc4cccc5c4C(=O)N(C4CCC(=O)NC4=O)C5=O)CC3)cc2)c1-c1cccc2c(CCCOc3cccc4ccccc34)c(C(=O)O)n(CCN3CCOCC3)c12 (stereo unspecified)
Activity [4]: inactive
Activity [3]: inactive

Compound: Cc1nn(C)c(COc2ccc(N3CCN(S(=O)(=O)N(C)C)CC3)cc2)c1-c1cccc2c(CCCOc3cccc4ccccc34)c(C(=O)O)n(CCN3CCOCC3)c12
Activity [6]: 140%
Activity [7]: 275%
Activity [8]: 110%
Activity [9]: 100%
Activity [10]: 183%
Activity [11]: 286%
Activity [12]: 162%
Activity [13]: 152%
Activity [14]: 148%
Activity [15]: 140%
half-life [16]: 21.7 min
Activity [17]: 237%
Activity [18]: 111%
Activity [19]: 374%
Activity [20]: 287%
Activity [21]: 154%
Activity [22]: 195%
Kd [23]: 0.019 µM

Compound: Cc1sc2c(c1C)C(c1ccc(Cl)cc1)=N[C@@H](CC(=O)NCCCCNC(=O)COc1cccc3c1C(=O)N(C1CCC(=O)NC1=O)C3=O)c1nnc(C)n1-2 (stereo partly specified)
Activity [24]: Active

Continued, values first:

Activity [3]: inactive
Compound: Cc1nn(C)c(COc2ccc(N3CCN(S(=O)(=O)N(C)C)CC3)cc2)c1-c1cccc2c(CCCOc3cccc4ccccc34)c(C(=O)NCCCCNC(=O)COc3cccc4c3C(=O)N(C3CCC(=O)NC3=O)C4=O)n(CCN3CCOCC3)c12 (stereo unspecified)

Activity [4]: inactive
Activity [3]: inactive
Compound: Cc1nn(C)c(COc2ccc(N3CCN(C(=O)CCCNC(=O)COc4cccc5c4C(=O)N(C4CCC(=O)NC4=O)C5=O)CC3)cc2)c1-c1cccc2c(CCCOc3cccc4ccccc34)c(C(=O)O)n(CCN3CCOCC3)c12 (stereo unspecified)

Activity [5]: Active
Compound: Cc1nn(C)c(COc2ccc(N3CCN(S(=O)(=O)N(C)C)CC3)cc2)c1-c1cccc2c(CCCOc3cccc4ccccc34)c(C(=O)O)n(CCN3CCN(C(=O)CCC(=O)NCCCOCCOCCOCCCNC(=O)COc4cccc5c4C(=O)N(C4CCC(=O)NC4=O)C5=O)CC3)c12 (stereo unspecified)

Activity [4]: inactive
Activity [3]: inactive
Compound: Cc1nn(C)c(COc2ccc(N3CCN(C(=O)CCC(=O)NCCCOCCOCCOCNC(=O)COc4cccc5c4C(=O)N(C4CCC(=O)NC4=O)C5=O)CC3)cc2)c1-c1cccc2c(CCCOc3cccc4ccccc34)c(C(=O)O)n(CCN3CCOCC3)c12 (stereo unspecified)
